Measurements published in ChEMBL document CHEMBL4028914, “Structure-Based Design of 6-Chloro-4-aminoquinazoline-2-carboxamide Derivatives as Potent and Selective p21-Activated Kinase 4 (PAK4) Inhibitors” (J Med Chem, 2018).

Assays:
[1] = Stability in rat liver microsomes assessed as compound remaining at 1 uM preincubated for 10 mins followed by NADPH addition measured after 1 hr by LC-MS/MS method; type: ADME, microsome; conditions: read-out: Stability
CYP2C9 = CYP2C9 (Homo sapiens, UniProt P11712); test: Inhibition of CYP2C9 in human liver microsomes at 10 uM using diclofenac as substrate preincubated for 10 mins followed by NADPH addition measured after 10 mins by LC-MS/MS method; type: ADME; conditions: probe diclofenac
How it was run: (§1)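 Each CYP isoform was tested at 10 μM compound. Positive controls: α-naphthoflavone (CYP1A2), sulfaphenazole (CYP2C9), ticlopidine (CYP2C19), quinidine (CYP2D6), ketoconazole (CYP3A4).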

[2] = Half life in rat liver microsomes at 1 uM preincubated for 10 mins followed by NADPH addition measured after 1 hr by LC-MS/MS method; type: ADME, microsome
CYP1A2 = molecular target: T1, CYP1A2 (Homo sapiens, UniProt P05177); test: Inhibition of CYP1A2 in human liver microsomes at 10 uM using phenacetin as the substrate preincubated for 10 mins followed by NADPH addition measured after 10 mins by LC-MS/MS method; type: ADME; conditions: probe phenacetin; how it was run: as §1
T1 sequence (P05177 whole entry): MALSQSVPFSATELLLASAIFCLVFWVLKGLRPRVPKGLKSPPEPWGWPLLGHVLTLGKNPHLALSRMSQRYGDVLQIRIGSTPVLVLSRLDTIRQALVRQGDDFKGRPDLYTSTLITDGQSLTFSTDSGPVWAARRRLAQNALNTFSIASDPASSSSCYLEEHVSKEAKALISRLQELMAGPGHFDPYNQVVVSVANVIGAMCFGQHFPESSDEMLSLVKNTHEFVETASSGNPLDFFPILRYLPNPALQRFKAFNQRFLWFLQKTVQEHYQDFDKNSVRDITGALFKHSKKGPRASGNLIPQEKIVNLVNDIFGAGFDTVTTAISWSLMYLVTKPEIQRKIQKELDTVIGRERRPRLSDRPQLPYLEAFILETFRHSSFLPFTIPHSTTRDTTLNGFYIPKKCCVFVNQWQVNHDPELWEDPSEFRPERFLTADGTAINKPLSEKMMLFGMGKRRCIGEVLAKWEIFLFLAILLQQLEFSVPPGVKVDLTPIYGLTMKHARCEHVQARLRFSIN

[3] = Volume of distribution at steady state in Sprague-Dawley rat at 2 mg/kg, iv by LC-MS/MS method; type: ADME, organism-based; conditions: in vivo, read-out: Vdss
How it was run: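 Sprague-Dawley rats receive a single intravenous dose of 2 mg/kg. Pharmacokinetic parameters derived are C0, clearance, Vss, T1/2, AUC(0−t) and AUC(0−∞). Values are averages of three independent determinations, reported as mean ± SD.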

[4] = Stability in rat liver microsomes assessed as compound remaining at 1 uM in absence of NADPH regenerating system measured after 1 hr by LC-MS/MS method; type: ADME, microsome; conditions: read-out: Stability
How it was run: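 Control incubation with rat liver microsomes: buffer replaces the NADPH regenerating system for the whole 60 min incubation. Read-out is percent of parent compound remaining.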

hERG (KCNH2) = hERG (KCNH2) (Homo sapiens, UniProt Q12809); test: Inhibition of human ERG at 40 uM by Qpatch assay relative to control
How it was run: (§2)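 hERG current was recorded by automated patch clamp (Qpatch 16×) in CHO cells expressing hERG.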

[5] = Clearance in Sprague-Dawley rat at 2 mg/kg, iv by LC-MS/MS method; type: ADME, organism-based; conditions: in vivo
How it was run: (§3)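 Single intravenous dose of 2 mg/kg given to Sprague-Dawley rats. Values are the mean ± SD of three independent determinations.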

[6] = Intrinsic clearance in rat liver microsomes at 1 uM measured after 1 hr by LC-MS/MS method; type: ADME, microsome; conditions: read-out: CLH
[7] = Distribution coefficient, logD of the compound at pH 7.4 by UV-metric method; type: physicochemical; conditions: octanol/water
[8] = Aqueous solubility of the compound at pH 2.0 by UV-metric method; type: physicochemical
[9] = molecular target: Voltage-gated inwardly rectifying potassium channel KCNH2 (Homo sapiens, UniProt Q12809); test: Inhibition of human ERG by Qpatch assay; how it was run: as §2
CYP2C19 = CYP2C19 (Homo sapiens, UniProt P33261); test: Inhibition of CYP2C19 in human liver microsomes at 10 uM using S-mephenytoin as substrate preincubated for 10 mins followed by NADPH addition measured after 10 mins by LC-MS/MS method; type: ADME; conditions: probe S-mephenytoin; how it was run: as §1
[10] = Stability in human liver microsomes assessed as compound remaining at 1 uM preincubated for 10 mins followed by NADPH addition measured after 1 hr by LC-MS/MS method; type: ADME, microsome; conditions: read-out: Stability
[11] = Cmax in Sprague-Dawley rat at 2 mg/kg, iv by LC-MS/MS method; type: ADME, organism-based; design: dose 2 mg/kg, route intravenous; conditions: in vivo; how it was run: as §3
[12] = Stability in human liver microsomes assessed as compound remaining at 1 uM in absence of NADPH regenerating system measured after 1 hr by LC-MS/MS method; type: ADME, microsome; conditions: read-out: Stability
How it was run: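 Liver microsomal incubation ran for 60 min without the NADPH regenerating system, which was replaced by buffer. Read-out was percent compound remaining.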

[13] = Partition coefficient, log P of the compound by UV-metric method; type: physicochemical; conditions: octanol/water
[14] = Intrinsic clearance in rat liver at 1 uM measured after 1 hr by LC-MS/MS method; type: ADME, tissue-based; conditions: read-out: CLH
[15] = Intrinsic clearance in human liver at 1 uM measured after 1 hr by LC-MS/MS method; type: ADME, tissue-based; conditions: read-out: CLH
CYP3A4 = CYP3A4 (Homo sapiens, UniProt P08684); test: Inhibition of CYP3A4 in human liver microsomes at 10 uM using midozolam as substrate preincubated for 10 mins followed by NADPH addition measured after 10 mins by LC-MS/MS method; type: ADME; conditions: probe midozolam; how it was run: as §1
[16] = AUC (0 to infinity) in Sprague-Dawley rat at 2 mg/kg, iv by LC-MS/MS method; type: ADME, organism-based; design: dose 2 mg/kg, route intravenous, time infinity; conditions: in vivo; how it was run: as §3
[17] = Intrinsic clearance in human liver microsomes at 1 uM measured after 1 hr by LC-MS/MS method; type: ADME, microsome; conditions: read-out: CLH
[18] = Stability in Sprague-Dawley rat blood plasma assessed as compound remaining at 2 uM measured after 120 mins by LC-MS/MS method; type: ADME, cell-free; conditions: read-out: Stability
[19] = Half life in human liver microsomes at 1 uM preincubated for 10 mins followed by NADPH addition measured after 1 hr by LC-MS/MS method; type: ADME, microsome
[20] = AUC (0 to t) in Sprague-Dawley rat at 2 mg/kg, iv by LC-MS/MS method; type: ADME, organism-based; conditions: in vivo; how it was run: as §3
[21] = Half life in Sprague-Dawley rat at 2 mg/kg, iv by LC-MS/MS method; type: ADME, organism-based; conditions: in vivo; how it was run: as §3
[22] = Solubility of the compound in DMSO by UV-metric method; type: physicochemical
[23] = Initial concentration in Sprague-Dawley rat at 2 mg/kg, iv by LC-MS/MS method; type: ADME, organism-based; conditions: in vivo; how it was run: as §3
[24] = Stability in Sprague-Dawley rat blood plasma assessed as compound remaining at 2 uM measured after 60 mins by LC-MS/MS method; type: ADME, cell-free; conditions: read-out: Stability
CYP2D6 = CYP2D6 (Homo sapiens, UniProt P10635); test: Inhibition of CYP2D6 in human liver microsomes at 10 uM using dextromethorphan as substrate preincubated for 10 mins followed by NADPH addition measured after 10 mins by LC-MS/MS method; type: ADME; conditions: probe dextromethorphan; how it was run: as §1
[25] = Aqueous solubility of the compound at pH 7.4 by UV-metric method; type: physicochemical
[26] = Dissociation constant, pKa of compound; type: physicochemical

CYP2C9, sequence (P11712 whole entry, canonical isoform): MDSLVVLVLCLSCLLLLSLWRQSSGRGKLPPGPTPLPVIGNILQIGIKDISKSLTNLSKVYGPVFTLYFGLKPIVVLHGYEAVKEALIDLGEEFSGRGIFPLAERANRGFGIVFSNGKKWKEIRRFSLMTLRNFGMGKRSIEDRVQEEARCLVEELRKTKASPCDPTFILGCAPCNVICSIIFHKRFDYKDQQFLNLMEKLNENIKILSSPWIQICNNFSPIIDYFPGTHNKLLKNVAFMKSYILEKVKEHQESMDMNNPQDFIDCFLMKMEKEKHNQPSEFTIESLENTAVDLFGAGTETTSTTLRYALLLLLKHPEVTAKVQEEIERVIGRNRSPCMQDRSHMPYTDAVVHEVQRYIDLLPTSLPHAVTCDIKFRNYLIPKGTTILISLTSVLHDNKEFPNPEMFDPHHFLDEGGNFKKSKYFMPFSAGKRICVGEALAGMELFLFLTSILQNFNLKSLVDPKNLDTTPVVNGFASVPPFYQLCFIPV
CYP2D6, sequence (P10635 whole entry): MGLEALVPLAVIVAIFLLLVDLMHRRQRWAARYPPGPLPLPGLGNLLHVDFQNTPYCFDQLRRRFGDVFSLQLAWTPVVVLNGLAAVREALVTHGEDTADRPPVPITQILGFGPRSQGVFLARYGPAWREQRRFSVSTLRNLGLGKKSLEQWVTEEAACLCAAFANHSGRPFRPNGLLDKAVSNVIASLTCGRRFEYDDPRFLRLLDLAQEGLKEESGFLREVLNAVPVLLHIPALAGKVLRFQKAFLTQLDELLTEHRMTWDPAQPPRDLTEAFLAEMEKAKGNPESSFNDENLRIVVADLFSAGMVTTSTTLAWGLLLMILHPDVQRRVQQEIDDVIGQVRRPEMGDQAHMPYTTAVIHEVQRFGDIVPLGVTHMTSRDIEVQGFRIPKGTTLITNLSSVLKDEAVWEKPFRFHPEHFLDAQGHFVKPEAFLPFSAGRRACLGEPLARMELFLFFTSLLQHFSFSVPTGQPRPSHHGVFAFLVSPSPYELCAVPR
CYP2C19, sequence (P33261 whole entry): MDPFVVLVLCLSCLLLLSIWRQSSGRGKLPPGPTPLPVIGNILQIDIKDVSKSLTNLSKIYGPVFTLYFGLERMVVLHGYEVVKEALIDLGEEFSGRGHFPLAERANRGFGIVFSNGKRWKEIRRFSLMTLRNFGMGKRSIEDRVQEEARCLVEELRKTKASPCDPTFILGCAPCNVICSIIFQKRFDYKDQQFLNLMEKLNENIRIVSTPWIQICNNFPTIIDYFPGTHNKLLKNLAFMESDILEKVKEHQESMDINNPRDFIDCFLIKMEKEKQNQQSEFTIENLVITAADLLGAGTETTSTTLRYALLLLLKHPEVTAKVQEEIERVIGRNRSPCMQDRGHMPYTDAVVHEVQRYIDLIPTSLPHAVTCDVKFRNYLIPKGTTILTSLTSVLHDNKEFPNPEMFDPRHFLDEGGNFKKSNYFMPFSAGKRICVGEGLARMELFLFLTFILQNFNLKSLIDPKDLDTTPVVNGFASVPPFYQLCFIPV
hERG (KCNH2), sequence (Q12809 whole entry): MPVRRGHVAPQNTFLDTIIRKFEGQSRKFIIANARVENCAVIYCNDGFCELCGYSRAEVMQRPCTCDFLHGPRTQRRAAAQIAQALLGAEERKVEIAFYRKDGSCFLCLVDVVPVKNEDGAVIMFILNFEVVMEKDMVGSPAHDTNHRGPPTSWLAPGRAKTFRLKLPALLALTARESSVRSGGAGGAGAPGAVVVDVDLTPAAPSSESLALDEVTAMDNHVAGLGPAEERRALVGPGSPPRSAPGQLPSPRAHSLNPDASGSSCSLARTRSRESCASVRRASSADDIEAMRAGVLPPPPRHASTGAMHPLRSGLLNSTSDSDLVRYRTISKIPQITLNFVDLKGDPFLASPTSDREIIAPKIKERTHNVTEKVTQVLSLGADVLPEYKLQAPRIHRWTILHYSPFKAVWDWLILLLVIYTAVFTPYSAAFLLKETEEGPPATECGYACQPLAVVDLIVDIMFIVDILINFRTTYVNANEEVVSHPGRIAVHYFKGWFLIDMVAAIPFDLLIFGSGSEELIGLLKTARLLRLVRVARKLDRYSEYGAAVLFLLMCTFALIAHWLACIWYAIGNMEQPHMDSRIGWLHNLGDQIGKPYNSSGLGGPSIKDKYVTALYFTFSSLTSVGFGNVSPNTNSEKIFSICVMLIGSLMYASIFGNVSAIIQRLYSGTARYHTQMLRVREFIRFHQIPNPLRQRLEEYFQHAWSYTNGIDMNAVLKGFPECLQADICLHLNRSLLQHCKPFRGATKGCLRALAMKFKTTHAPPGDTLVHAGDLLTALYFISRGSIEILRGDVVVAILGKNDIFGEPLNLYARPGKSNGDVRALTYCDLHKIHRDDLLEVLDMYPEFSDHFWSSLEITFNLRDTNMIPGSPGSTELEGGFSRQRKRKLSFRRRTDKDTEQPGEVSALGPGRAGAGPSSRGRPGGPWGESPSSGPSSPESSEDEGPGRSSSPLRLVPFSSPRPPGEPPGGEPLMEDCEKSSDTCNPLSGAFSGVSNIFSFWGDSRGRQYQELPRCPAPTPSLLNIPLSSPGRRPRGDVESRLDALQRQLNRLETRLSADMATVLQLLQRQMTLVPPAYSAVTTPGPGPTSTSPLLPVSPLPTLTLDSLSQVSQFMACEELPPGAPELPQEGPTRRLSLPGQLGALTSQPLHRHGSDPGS
Voltage-gated inwardly rectifying potassium channel KCNH2, sequence (Q12809 whole entry): as above
CYP3A4, sequence (P08684 whole entry): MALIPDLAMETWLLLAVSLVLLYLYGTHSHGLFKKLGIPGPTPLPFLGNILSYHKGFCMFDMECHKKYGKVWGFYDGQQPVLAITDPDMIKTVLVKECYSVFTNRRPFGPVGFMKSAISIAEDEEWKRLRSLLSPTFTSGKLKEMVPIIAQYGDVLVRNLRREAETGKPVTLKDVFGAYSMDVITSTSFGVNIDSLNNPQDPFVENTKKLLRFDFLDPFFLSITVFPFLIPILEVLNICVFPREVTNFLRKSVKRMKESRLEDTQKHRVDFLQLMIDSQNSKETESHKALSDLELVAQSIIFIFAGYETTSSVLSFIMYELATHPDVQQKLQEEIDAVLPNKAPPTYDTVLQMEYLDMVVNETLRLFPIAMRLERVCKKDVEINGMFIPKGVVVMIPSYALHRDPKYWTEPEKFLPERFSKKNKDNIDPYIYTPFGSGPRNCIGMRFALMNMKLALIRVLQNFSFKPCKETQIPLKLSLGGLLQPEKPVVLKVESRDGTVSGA

remaining at 1 h, 1 µM [1]: 36.9%
inhibition at 10 min, 10 µM (CYP2C9): 15.1%
half-life at 1 µM [2]: 41.8 min
inhibition at 10 min, 10 µM (CYP1A2): 17.2%
Vd [3]: 6.43 L/kg
remaining at 1 h, 1 µM [4]: 97%
clearance [5]: 70.7 mL/min/kg
microsomal CLint at 1 µM [6]: 33.2 µL/min/mg
logD [7]: 1.9
solubility [8]: > 10000 µg/mL
inhibition at 10 min, 10 µM (CYP2C19): 12.2%
remaining at 1 h, 1 µM [10]: 41.9%
Cmax [11]: 736 ng/mL
remaining at 1 h, 1 µM [12]: 103%
logP [13]: 2.54
CLint scaled at 1 µM [14]: 59.7 mL/min/kg
CLint scaled at 1 µM [15]: 25.8 mL/min/kg
inhibition at 10 min, 10 µM (CYP3A4): 2.3%
AUC(0-inf) [16]: 472 ng·h/mL
microsomal CLint at 1 µM [17]: 28.7 µL/min/mg
remaining at 2 h, 2 µM [18]: 115%
half-life at 1 µM [19]: 48.4 min
AUC(0-t) [20]: 465 ng·h/mL
half-life [21]: 87.6 min
solubility [22]: > 30 mM
C0 [23]: 736 ng/mL
remaining at 1 h, 2 µM [24]: 110%
inhibition at 10 min, 10 µM (CYP2D6): 1.8%
solubility [25]: > 10000 µg/mL
pKa [26]: 7.93
Structure (SMILES): C[C@@H]1CN(C(=O)c2nc(Nc3cc(C4CC4)[nH]n3)c3cc(Cl)ccc3n2)CCN1.Cl
inhibition at 40 µM (hERG (KCNH2)): 42%
IC50 [9]: > 40 µM
